Active and inactive are the calls of the source.
Columns and labels:
[1] = test system: SMMC-7721; assay: Induction of paraptosis in human SMMC7721 cells assessed as increase in LC3-II/LC3-I expression ratio by Western blot analysis; format: functional, cell-based
[2] = test system: SMMC-7721; assay: Induction of cytoplasmic vacuolation in human SMMC7721 cells at 10 uM incubated for 48 hrs by phase contrast microscopy; format: functional, cell-based
[3] = test system: SMMC-7721; assay: Decrease in p62 expression level in human SMMC7721 cells by Western blot analysis; format: functional, cell-based
[4] = test system: SMMC-7721; assay: Induction of paraptosis in human SMMC7721 cells assessed as increase in GRP78 expression by Western blot analysis; format: functional, cell-based
[5] = test system: CNE; assay: Antiproliferative activity against human CNE1 cells assessed as reduction in cell viability incubated for 48 hrs by MTT assay; format: functional, cell-based
[6] = test system: SMMC-7721; assay: Antiproliferative activity against human SMMC7721 assessed as reduction in cell viability incubated for 48 hrs by MTT assay; format: functional, cell-based
[7] = test system: CNE-2; assay: Antiproliferative activity against human CNE2 cells assessed as reduction in cell viability incubated for 48 hrs by MTT assay; format: functional, cell-based
[8] = test system: SMMC-7721; assay: Induction of cytoplasmic vacuolation in human SMMC7721 cells assessed as vacuolar cell formation and appearance of apoptotic cells at 3 to 10 uM incubated for 48 hrs by phase contrast microscopy; format: functional, cell-based
[9] = test system: HepG2; assay: Antiproliferative activity against human HepG2 cells assessed as reduction in cell viability incubated for 48 hrs by MTT assay; format: functional, cell-based
[10] = test system: SMMC-7721; assay: Induction of apoptosis with PS translocation in human SMMC7721 cells at 3 to 10 uM incubated for 48 hrs by Annexin V-FITC and propidium iodide staining based flow cytometry; format: functional, cell-based
Outline: (§1)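 After 48 h treatment, SMMC-7721 cells were collected, stained with annexin V-FITC plus PI, and analysed by flow cytometry for PS externalization/apoptotic fraction.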

[11] = test system: HepG2; assay: Induction of cell vacuole formation in human HepG2 cells at 5 uM incubated for 24 hrs by phase contrast microscopy; format: functional, cell-based
[12] = test system: SMMC-7721; assay: Induction of cell vacuole formation in human SMMC7721cells at 5 uM incubated for 24 hrs by phase contrast microscopy; format: functional, cell-based
[13] = test system: CNE-2; assay: Induction of cell vacuole formation in human CNE2 cells at 5 uM incubated for 24 hrs by phase contrast microscopy; format: functional, cell-based
[14] = test system: CNE; assay: Induction of cell vacuole formation in human CNE1 cells at 5 uM incubated for 24 hrs by phase contrast microscopy; format: functional, cell-based
[15] = test system: SMMC-7721; assay: Induction of cell morphological changes in human SMMC7721 cells assessed as nuclear chromatin pyknosis at 3 to 10 uM incubated for 48 hrs by H and E staining based light microscopy; format: functional
Outline: (§2)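 Haematoxylin-eosin staining of SMMC-7721 cells after 48 h treatment, examined by light microscopy.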

[16] = test system: SMMC-7721; assay: Induction of endoplasmic reticulum stress in human SMMC7721 cells assessed as increase in GRP78 expression at 3 uM by Western blot analysis; format: functional, cell-based; conditions: TDE = time-dependent effect
[17] = test system: CNE-2; assay: Antiproliferative activity against human CNE2 cells assessed as reduction in cell viability incubated for 48 hrs by CCK-8 assay; format: functional, cell-based
[18] = test system: SMMC-7721; assay: Induction of cell morphological changes in human SMMC7721 cells assessed as change in cell membrane structure at 5 uM incubated for 48 hrs by transmission electron microscopy; format: functional, cell-based
Outline: (§3)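 SMMC-7721 cells incubated 48 h at 5 μM, alongside untreated control cells, then imaged by transmission electron microscopy. ER, mitochondria, Golgi, nucleus, membrane and autophagosomes/apoptotic bodies were inspected.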

[19] = test system: SMMC-7721; assay: Inhibition of autophagosome formation in human SMMC7721 cells assessed as increase in p62 level at 3 uM incubated for 12 to 48 hrs by Western blot analysis; format: functional, cell-based
[20] = test system: SMMC-7721; assay: Induction of cell cycle arrest in human SMMC7721 cells at 3 to 10 uM incubated for 48 hrs by propidium iodide staining based flow cytometry; format: functional
[21] = test system: SMMC-7721; assay: Induction of cytoplasmic vacuolation in human SMMC7721 cells assessed as increase in number of vacuoles formation with shrinked volume of vacuoles at 3 to 10 uM incubated for 48 hrs by inverted phase contrast microscopy; format: functional, cell-based
[22] = test system: SMMC-7721; assay: Induction of cell morphological changes in human SMMC7721 cells assessed as autophagosome formation at 5 uM incubated for 48 hrs by transmission electron microscopy; format: functional, cell-based; outline: as §3
[23] = test system: SMMC-7721; assay: Induction of endoplasmic reticulum vacuolation in human SMMC7721 cells assessed as nuclei shrank and appearance of vacuoles surrounded by positive ER-specific markers at 3 to 5 uM incubated for 48 hrs by ER-tracker red and Hoechst 33342 staining based laser scanning confocal microscopy; format: functional, cell-based
[24] = test system: SMMC-7721; assay: Induction of cell morphological changes in human SMMC7721 cells assessed as cytoplasmic loss at 3 to 10 uM incubated for 48 hrs by H and E staining based light microscopy; format: functional; outline: as §2
[25] = test system: SMMC-7721; assay: Induction of cell morphological changes in human SMMC7721 cells assessed as appearance of concentrated nucleus at 5 uM incubated for 48 hrs by transmission electron microscopy; format: functional, cell-based; outline: as §3
[26] = test system: SMMC-7721; assay: Induction of cell morphological changes in human SMMC7721 cells assessed as appearance of smaller nucleus at 5 uM incubated for 48 hrs by transmission electron microscopy; format: functional, cell-based; outline: as §3
[27] = test system: SMMC-7721; assay: Induction of cell morphological changes in human SMMC7721 cells assessed as vacuole formation in mitochondria at 5 uM incubated for 48 hrs by transmission electron microscopy; format: functional, cell-based; outline: as §3
[28] = test system: HepG2; assay: Antiproliferative activity against human HepG2 cells assessed as reduction in cell viability incubated for 48 hrs by CCK-8 assay; format: functional, cell-based
[29] = test system: SMMC-7721; assay: Effect on cleaved caspase 3 level in human SMMC7721 cells at antiproliferative IC60 incubated for 12 to 48 hrs by Western blot analysis; format: functional, cell-based
Outline: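 SMMC-7721 cells were treated 12, 24 and 48 h, with cisplatin as apoptosis positive control. Extracts were immunoblotted for procaspase-3 and cleaved caspase-3, with β-actin as loading control.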

[30] = test system: SMMC-7721; assay: Induction of apoptosis in human SMMC7721 cells assessed as viable cells with normal cell membrane at 10 uM incubated for 48 hrs by Annexin V-FITC and propidium iodide staining based flow cytometry; format: functional; outline: as §1
[31] = test system: CNE; assay: Antiproliferative activity against human CNE1 cells assessed as reduction in cell viability incubated for 48 hrs by CCK-8 assay; format: functional, cell-based
[32] = test system: SMMC-7721; assay: Antiproliferative activity against human SMMC7721 assessed as reduction in cell viability incubated for 48 hrs by CCK-8 assay; format: functional, cell-based; conditions: SMMC-7721, 48 h
[33] = test system: SMMC-7721; assay: Induction of endoplasmic reticulum vacuolation in human SMMC7721 cells assessed as increase in vacuole formation and entire ER cytoplasm occupied with vacuole with loss of cell contents at 3 to 5 uM incubated for 48 hrs by ER-tracker red and Hoechst 33342 staining based laser scanning confocal microscopy; format: functional
[34] = test system: CNE-2; assay: Induction of cell vacuole formation in human CNE2 cells at 3 to 5 uM incubated for 48 hrs by phase contrast microscopy; format: functional, cell-based
[35] = test system: SMMC-7721; assay: Induction of cell morphological changes in human SMMC7721 cells assessed as appearance of small vacuoles in cytoplasm at 5 uM incubated for 48 hrs by transmission electron microscopy; format: functional, cell-based; outline: as §3
[36] = test system: SMMC-7721; assay: Induction of mitochondrial swelling, vacuoles and ridges disappearance and loss of mitochondrial and golgi apparatus structural integrity in human SMMC7721 cells at 5 uM incubated for 48 hrs by transmission electron microscopy; format: functional, cell-based; outline: as §3
[37] = test system: SMMC-7721; assay: Induction of cell morphological changes in human SMMC7721 cells assessed as formation of apoptotic bodies at 5 uM incubated for 48 hrs by transmission electron microscopy; format: functional, cell-based; outline: as §3
[38] = test system: SMMC-7721; assay: Induction of cell morphological changes in human SMMC7721 cells assessed as cell shrinkage at 3 to 10 uM incubated for 48 hrs by HE staining based light microscopy; format: functional; outline: as §2
[39] = test system: SMMC-7721; assay: Induction of cell morphological changes in human SMMC7721 cells assessed as swelling of mitochondria at 5 uM incubated for 48 hrs by transmission electron microscopy; format: functional, cell-based; outline: as §3
[40] = test system: SMMC-7721; assay: Induction of cell morphological changes in human SMMC7721 cells assessed as appearance of large vacuoles in cytoplasm at 5 uM incubated for 48 hrs by transmission electron microscopy; format: functional, cell-based; outline: as §3
[41] = test system: SMMC-7721; assay: Induction of cell morphological changes in human SMMC7721 cells assessed as appearance of ridges in mitochondria at 5 uM incubated for 48 hrs by transmission electron microscopy; format: functional, cell-based; outline: as §3
[42] = test system: SMMC-7721; assay: Antiproliferative activity against human SMMC7721 cells assessed as decrease in cell viability incubated for 48 hrs by CCK-8 assay; format: functional, cell-based
Outline: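 SMMC-7721 cells exposed 48 h to 3, 5 or 10 μM, then viability read by CCK-8 assay.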

[43] = test system: SMMC-7721; assay: Increase in LC3-II/LC3-I expression ratio in human SMMC7721 cells at 3 uM incubated for 12 to 48 hrs by Western blot analysis; format: functional, cell-based
[44] = test system: CNE; assay: Induction of cell vacuole formation in human CNE1 cells at 3 to 5 uM incubated for 48 hrs by phase contrast microscopy; format: functional, cell-based
[45] = test system: SMMC-7721; assay: Induction of endoplasmic reticulum vacuolation in human SMMC7721 cells assessed as vacuole derivatization by expansion and swelling of rough ER with vacuoles wrapped in monolayer membranes with loss of ER structure integrity at 5 uM incubated for 48 hrs by transmission electron microscopy; format: functional, cell-based; outline: as §3
[46] = test system: HepG2; assay: Induction of cell vacuole formation in human HepG2 cells at 3 to 5 uM incubated for 48 hrs by phase contrast microscopy; format: functional, cell-based

O=C(O)c1cc(OCc2ccccc2)c2c(c1)C(=O)c1cccc(OCc3ccccc3)c1C2=O
inactive: Activity [1] | inhibition [3]
active: Activity [2] | Activity [4]

O=C(OCCN1CCCCC1)c1cc(OCc2ccccc2)c2c(c1)C(=O)c1cccc(OCc3ccccc3)c1C2=O
active: inhibition [5] | inhibition [6] | inhibition [7] | Activity [8] | inhibition [9] | Activity [10] | Activity [11] | Activity [12] | Activity [13] | Activity [14]

O=C(O)c1cc(O)c2c(c1)C(=O)c1cccc(O)c1C2=O
inactive: Activity [1] | inhibition [3] | Activity [4]

O=C1c2cccc(OCc3ccccc3)c2C(=O)c2c(OCc3ccccc3)cc(C(=O)N3CCN(CCO)CC3)cc21
active: inhibition [5] | inhibition [6] | inhibition [7] | inhibition [9] | Activity [11] | Activity [12] | Activity [13] | Activity [14]

O=C(NCCO)c1cc(OCc2ccccc2)c2c(c1)C(=O)c1cccc(OCc3ccccc3)c1C2=O
1500 nM: IC50 [32]
22.42%: Activity [30]
inactive: Activity [18] | Activity [20] | Activity [22] | Activity [29] | Activity [10] | Activity [37] | Activity [41] | inhibition [3]
active: Activity [15] | Activity [16] Tde | inhibition [17] | inhibition [19] | Activity [21] | Activity [23] | Activity [24] | Activity [25] | Activity [26] | Activity [1] | Activity [27] | inhibition [28] | inhibition [31] | Activity [11] | Activity [33] | Activity [34] | Activity [12] | Activity [35] | Activity [36] | Activity [13] | Activity [38] | Activity [39] | Activity [40] | inhibition [42] Dose-dependent effect | Activity [14] | Activity [4] | Activity [43] | Activity [44] | Activity [45] | Activity [46]
